From PMC2883079 (European Journal of Immunology, 2009)
“And” between values parts separate entries of the source, which are not always exact repeats. Identical values can stand only once. Like-named read-outs stand apart in the source and are kept apart here. No end group written: not given here.

B1: CCL19: chemokine, positive control for mDC migration (protein, UniProt Q99731 22-98, looked up)
C-C motif chemokine 19: GTNDAEDCCLSVTQKPIPGYIVRNFHYLLIKDGCRVPAVVFTTLRGRQLCAPPDQPWVERIIQRLQRTSAKMKRRSS

Legend:
[1] = tested on: mouse CD4^+ T cells; experiment: Chemotaxis assay, mouse CD4+ T cells; format: cell-based; settings: 4 h
Outline: (§1)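 In 48-well chemotaxis chambers, cells migrated for 4 h. Human CD4+ cells came from Ficoll–Paque mononuclear cells of donor blood or bone marrow, with CCL20 as positive control. Mouse cells were splenic CD4+ from magnetic positive selection, CD4/CD3-stained, with CXCL12a as control. Cells were at 5×10^5/mL in RPMI 1640/1% BSA, the medium also used to dilute peptides. Three ×400 fields were counted per triplicate well. MI = migrated cells at optimal concentration / peptide-free control. One-tailed t-test.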

[2] = tested on: HEK293 cells expressing human CCR6; experiment: Chemotaxis assay, HEK293 cells expressing human CCR6; format: cell-based; settings: HEK293 cells overexpressing human CCR6, 5 h
Outline: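 48-well chemotaxis chamber, 5 h. Cells at 5×10^5 per mL in RPMI 1640 with 1% BSA, which also served as diluent and no-peptide control. CCL20 positive control. Migrated cells counted in three random ×400 fields per well, triplicate wells, as mean per field. MI = count at optimal concentration / control count. One-tailed Student's t-test. Representative of at least three experiments.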

[3] = tested on: mature DC (mDC); experiment: Chemotaxis assay, LPS-matured DC; format: cell-based, mouse; settings: DC matured 24 h with 100 ng/mL E. coli LPS; 1.5 h
Outline: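 Mouse tibia/femur marrow at 3.75×10^5 cells/mL with GM-CSF supernatant (5%, 500 U/mL), refed day 3. Day 6 cultures then had LPS for 24 h. Phenotyped by flow for CD11c/MHC II, CD86, CD54, Gr1 and B220. 48-well chamber, 1.5 h, RPMI/1% BSA, cells at 5×10^5 per mL. CCL19 positive control. Three ×400 fields per well, triplicate wells, SD over nine counts, one-tailed t-test.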

[4] = tested on: immature DC (iDC), bone marrow-derived, 6 days in GM-CSF; experiment: Chemotaxis assay, iDC cultured in GM-CSF for 6 days; format: cell-based, mouse; settings: 1.5 h
[5] = tested on: human CD4^+ T cells; experiment: Chemotaxis assay, human CD4+ T cells; format: cell-based; settings: for optimal concentration for chemotaxis / migratory index (MI): 4 h; for migratory index (MI): at optimal concentration
Outline: as §1

[6] = cited from earlier work
[7] = tested on: immature DC (iDC), bone marrow-derived, 7 days in GM-CSF; experiment: Chemotaxis assay, iDC cultured in GM-CSF for 7 days; format: cell-based, mouse
Outline: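 Mouse tibia/femur marrow cells were seeded at 3.75×10^5/mL in complete medium with 5% (500 U/mL) GM-CSF supernatant, refed on day 3. Loosely adherent cells were harvested on day 6 or day 7. Migration ran 1.5 h in 48-well chambers, cells at 5×10^5/mL in RPMI 1640/1% BSA, with CCL20 as positive control. Three ×400 fields were counted per triplicate well. MI = migrated cells at optimal peptide / control medium. One-tailed t-test, p<0.05.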

[8] = tested on: CD4 T cells; experiment: Chemotaxis of CD4 T cells; format: cell-based; settings: species of cells not stated
Outline: as §1

[9] = tested on: neutrophils; experiment: Chemotaxis assay, peritoneal neutrophils; format: cell-based, mouse; settings: at least 90% pure, positive control at 45 ng/mL
Outline: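 Mouse peritoneal neutrophils, identified by morphology and at least 90% pure. Tested in 48-well chemotaxis chambers with N-formylmethionyl leucyl phenylalanine as positive control and RPMI 1640/1% BSA as medium and no-peptide control. Cells at 5×10^5 per mL. Migrated cells counted in three random ×400 fields per well in triplicate wells. Reported as mean per field. One-tailed Student's t-test.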

[10] = Antimicrobial activity; format: cell-based; settings: data not shown
[11] = d6iDC, p<0.05 vs control medium
[12] = d7iDC, at peak peptide concentration, 1.5 h

Molecule | optimal / only significant concentration for chemotaxis [1] [ng/mL] | chemoattraction of CCR6-expressing cells (result in words) [2] | migration of mDC (result in words) [3] | optimal concentration for chemotaxis [5] [ng/mL] | migratory index (MI) [5] | also measured
DPVTYIRNGGIAQYRAIGLRHKIGTAGSPFKCAK (disulfide (positions not given here)) [Defr1-1c^V] | 100 | unable to chemoattract these cells | Neither peptide could induce migration | 100 | 5.5 | migration of iDC (result in words) [4, 11]: Neither peptide could induce migration
CCL20: recognised chemokine ligand for the CCR6 receptor, positive control [reference compound] | – | can chemoattract these cells | – | – | – | –
DPVTCIRNGGICQYRCIGLRHKIGTCGSPFKCCK (also: bicyclic or more (positions not given here)) [Defr1-Y5C] | 100 | unable to chemoattract these cells | Neither peptide could induce migration | 100 | 5.5 | migration of iDC (result in words) [4, 11]: Neither peptide could induce migration; antimicrobial activity (result in words) [6]: poor antimicrobial activity
DPVTYIRNGGICQYRCIGLRHKIGTCGSPFKCCK (disulfide (positions not given here)) [Defr1] | 10 | neither Defr1 nor the six cysteine allele Defb8, can chemoattract these cells | do not show significant migration | 10 | 8 and 9 | migratory index (MI) ([1]; at optimal concentration): 2.5; peptide concentration giving peak migration ([7]; d7iDC, 1.5 h): 1 ng/mL; migratory index (MI) [7, 12]: ~3.5; migratory index (MI) ([7]; d7iDC, peptide at 0.1 ng/mL, p<0.05): 2.5; chemoattraction of CD4 T cells (result in words) [8]: attracting CD4 T cells; peptide concentration giving peak migration ([4]; d6iDC): 10 ng/mL; antimicrobial activity (result in words) [6]: potent antimicrobial activity; activity relative to Defr1 Y5C and Defr1-1c^V (peak concentration) [5]: tenfold more active
N-formylmethionyl leucyl phenyalanine | – | – | – | – | – | migration of neutrophils (result in words) [9]: significant migration
ELDHCHTNGGYCVRAICPPSARRPGSCFPEKNPCCKYMK (also: bicyclic or more (positions not given here)) [Defb2] | – | – | do not show significant migration | – | – | migration of d7iDC (result in words) ([7]; all concentrations tested, p<0.05 vs control): statistically significant migration; migratory index (MI) [7, 12]: 3.0; chemoattraction of CD4 T cells (result in words) [8]: attracting CD4 T cells
EPVSCIRNGGICQYRCIGLRHKIGTCGSPFKCCK (also: bicyclic or more (positions not given here)) [Defb8] | – | neither Defr1 nor the six cysteine allele Defb8, can chemoattract these cells | – | – | – | antimicrobial activity (result in words) [10]: much reduced antimicrobial activity compared with Defr1; migration of iDC (result in words) ([4]; iDC, days of culture not stated (Fig. 4A)): can chemoattract iDC
B1 | – | – | statistically significant migration | – | – | –
